Published values gathered from unrelated publications.
EGFR: Epidermal growth factor receptor (EGFR, Homo sapiens, UniProt P00533)

`C=C(Cl)C(=O)Nc1cc(Nc2nc(Nc3cnn(C)c3)c3sccc3n2)c(OC)cc1N(C)CCN(C)C` gave an IC50 of > 1 µM (Epidermal growth factor receptor (EGFR, Homo sapiens, UniProt P00533, C797S/L858R/T790M); enzyme activity; inhibitor; ELISA).
The Kd of `COc1cc2ncnc(Nc3ccc(O)cc3)c2cc1OC` is reported as 0.026 µM (EGFR; binding).
The IC50 of `O=C(N/N=C/c1cccn1CCCN1CCCCC1)Nc1cc2c(Nc3ccc(F)c(Cl)c3)ncnc2cc1O[C@H]1CCOC1` is reported as 0.0008 µM (EGFR; enzyme activity; inhibitor).
`CC#CC(=O)N1CC[C@@H](n2cc(-c3ccc(Oc4c(F)cccc4F)cc3)c3c(N)n[nH]c(=O)c32)C1` has a Kd of 0.27 µM (EGFR; binding; competition with immobilised ligand).
For `CCN(CC)C/C=N/NC(=O)Nc1cc2c(Nc3ccc(F)c(Cl)c3)ncnc2cc1O[C@H]1CCOC1`, the IC50 was 0.0004 µM (EGFR; enzyme activity; inhibitor).
`C=CC(=O)Nc1cc(Nc2nccc(-c3cn(C4CC4)c4ccccc34)n2)c(OC)cc1N(C)CCN(C)C` has an IC50 of 0.0828 µM (Epidermal growth factor receptor (EGFR, Homo sapiens, UniProt P00533, G719S); enzyme activity; inhibitor; TR-FRET).
For `COc1cc2ncc(-c3ccccc3)nc2cc1OC`, the Kd was > 10 µM (EGFR; binding).
For `C=C(Cl)C(=O)Nc1cc(Nc2nc(N3CCc4sccc4C3)c3sccc3n2)c(OC)cc1N(C)CCN(C)C`, the IC50 was 0.996 µM (EGFR; enzyme activity; inhibitor; ELISA).
